Nine compounds from ChEMBL document CHEMBL3588772, “Synthesis, anti-mycobacterial activity and DNA sequence-selectivity of a library of biaryl-motifs containing polyamides” (Bioorg Med Chem, 2015) can be followed below.

Values after ≈ are worked out from the molar mass of the structure shown. Active and inactive are the calls of the source. The calls are words filed in the database; no cut-off is given here.

The nature of data set [1]: Cytotoxicity against mouse RAW264.7 cells. The class given is cell-based. An outline of the steps:
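RAW264.7 mouse macrophages assessed by resazurin viability assay. GIC50 interpolated at 50% viability versus control.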

Data set [2] has as its system Mycobacterium tuberculosis. Nature of the data set: Antimycobacterial activity against Mycobacterium tuberculosis H37Rv after 7 days. Particulars: 168 h. The class given is functional. A digest of the protocol: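 HT-SPOTi agar growth inhibition in 96-well format. Serially diluted DMSO solutions were mixed into Middlebrook 7H10 agar (kept at 55 °C) with 0.05% glycerol and 10% OADC. Controls were DMSO-only wells and isoniazid. Each well received 2×10³ CFU of culture (pre-grown rolling at 2 rpm or standing, 37 °C). Plates ran 7 days at 37 °C. MIC = lowest concentration with no visible growth.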

Data set [3] can be described thus: Selectivity index, ratio of GIC50 for mouse RAW264.7 cells to MIC for Mycobacterium tuberculosis H37Rv. The class given is toxicity. Particulars: read-out: Selectivity Index. An outline of the steps:
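Cytotoxicity was measured in mouse macrophage RAW264.7 cells by resazurin viability readout. GIC50 was interpolated at 50% viability versus untreated control. SI = GIC50 divided by the M. tuberculosis MIC from the agar spot assay.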

The nature of data set [4]: Binding affinity to 5'-ACVHA-3' (V= A or G or C; H= C or T or A) (unknown origin) at 2 uM after 45 mins by ethidium bromide assay. An outline of the steps: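 Hairpin oligonucleotides from a 512-member five-bp library at 1 µM base pairs final with 4.4 µM ethidium bromide in 0.1 M Tris–HCl, 0.1 M NaCl, pH 8. Fluorescence read after 15 min at room temperature (ex 545, em 595 nm). Ligand added at 2 µM final (DMSO), read again after 45 min. Triplicates; % fluorescence reduction relative to no-drug and no-DNA controls.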

A short description of data set [5]: Binding affinity to 192 base-pair fragment HexB (unknown origin) at 5 to 10 uM after 30 mins by DNaSeI footprinting assay. A digest of the protocol:
(§1)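 Radiolabelled HexB fragment in 10 mM Tris–HCl pH 7.5 with 0.1 mM EDTA, mixed with ligand in 10 mM Tris–HCl pH 7.5 with 10 mM NaCl. Equilibrated 30 min at room temperature, then DNase I in 20 mM NaCl, 2 mM MgCl₂, 2 mM MnCl₂ for 1 min. Heated 100 °C 3 min, resolved on 8% denaturing polyacrylamide gels, phosphorimaged. GA purine markers and no-ligand control lanes included.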

Data set [6] concerns unidentified. The data set is described as follows: Binding affinity to 192 base-pair fragment HexB 5-AATATT-3 (unknown origin) at 1 to 10 uM after 30 mins by DNaSeI footprinting assay. An outline of the steps: as §1
For data set [7], the system named is unidentified. Nature of the data set: Binding affinity to 192 base-pair fragment HexB 5-ACATAT-3 (unknown origin) at 1 to 10 uM after 30 mins by DNaSeI footprinting assay. An outline of the steps: as §1
A short description of data set [8]: Binding affinity to 192 base-pair fragment HexB (unknown origin) at 1 to 10 uM after 30 mins by DNaSeI footprinting assay. A digest of the protocol: as §1
Data set [9] can be described thus: Binding affinity to 192 base-pair fragment HexB 5-ATTAAT-3 (unknown origin) at 1 to 10 uM after 30 mins by DNaSeI footprinting assay. A digest of the protocol:
as §1

Data set [10] can be described thus: Binding affinity to 192 base-pair fragment HexB 5-TTATAA-3 (unknown origin) at 5 to 10 uM after 30 mins by DNaSeI footprinting assay. An outline of the steps: as §1
Data set [11] is described as follows: Binding affinity to 192 base-pair fragment HexB 5-CAATTG-3 (unknown origin) at 5 to 10 uM after 30 mins by DNaSeI footprinting assay. A digest of the protocol: as §1
Data set [12] relates to unidentified. Nature of the data set: Binding affinity to 192 base-pair fragment HexB 5-TAATTA-3 (unknown origin) at 5 to 10 uM after 30 mins by DNaSeI footprinting assay. A digest of the protocol:
as §1

By GI50 is commonly meant the concentration giving 50% growth inhibition. A high value points to less potent growth inhibition. As a reminder, the MIC is the lowest concentration found to suppress growth. Low values mean a more susceptible organism, high ones a less susceptible organism.

`NNC(=O)c1ccncc1` [ISONIAZID] returned a GI50 in [1] of 3000 µg/mL (≈ 21900 µM). The compound also displayed an MIC in [2] of 0.05 µg/mL (≈ 0.365 µM). The selectivity ratio in data set [3] was found to be 60000.

On to `CC(=O)Nc1cccc(-c2ccc(C(=O)Nc3cc(C(=O)Nc4cc(C(=O)NCCCN(C)C)n(C)c4)n(C)c3)o2)c1`, for which, in data set [1], the GI50 worked out at 500 µg/mL (≈ 872 µM). In [2], this compound displayed an MIC of 125 µg/mL (≈ 218 µM). In addition, the selectivity ratio in data set [3] turned out to be 4.

In [1], `Cc1nc(-c2ccsc2)sc1C(=O)Nc1cc(C(=O)Nc2cc(C(=O)NCCCN(C)C)n(C)c2)n(C)c1` showed a GI50 of 62.5 µg/mL (≈ 113 µM). In data set [2], this compound showed an MIC of 250 µg/mL (≈ 451 µM). For the same compound, the selectivity ratio in [3] is 0.25.

`CC(=O)Nc1ccc(-c2cc(C(=O)Nc3cc(C(=O)Nc4cc(C(=O)NCCCN(C)C)n(C)c4)n(C)c3)n(C)c2)cc1` yielded a GI50 in data set [1] of 500 µg/mL (≈ 852 µM). Further, the MIC in [2] was 125 µg/mL (≈ 213 µM). The selectivity ratio in data set [3] came out at 4.

For `Cc1nc(-c2cnn(C)c2)sc1C(=O)Nc1cc(C(=O)Nc2cc(C(=O)NCCCN(C)C)n(C)c2)n(C)c1`, the result in data set [4], in [5], in [6], in data set [7], in [8] and in data set [9] was Active. In [1], this compound gave a 50% growth inhibitory concentration (GI50) of 250 µg/mL (≈ 453 µM). For the same compound, the MIC in [2] was found to be 31.2 µg/mL (≈ 56.6 µM). Moreover, in data set [3], the selectivity ratio was 8.

Turning to `CC(=O)Nc1ccc(-c2csc(C(=O)Nc3cc(C(=O)Nc4cc(C(=O)NCCCN(C)C)n(C)c4)n(C)c3)c2)cc1`, in data set [1], halving of growth (GI50) required 62.5 µg/mL (≈ 106 µM). In data set [2], this compound displayed an MIC of 62.5 µg/mL (≈ 106 µM). The selectivity ratio in data set [3] came to 1.

Consider `CO[C@H]1/C=C/O[C@@]2(C)Oc3c(C)c(O)c4c(O)c(c(/C=N/N5CCN(C)CC5)c(O)c4c3C2=O)NC(=O)/C(C)=C\C=C\[C@H](C)[C@H](O)[C@@H](C)[C@@H](O)[C@@H](C)[C@H](OC(C)=O)[C@@H]1C` [RIFAMPIN], for which halving of growth in [1] (GI50) required 700 µg/mL (≈ 851 µM). Further, in [2], the MIC amounted to 0.05 µg/mL (≈ 0.0608 µM). For the same compound, the selectivity ratio in [3] was determined as 14000.

Compound `CC(=O)Nc1ccc(-c2ccc(C(=O)Nc3cc(C(=O)Nc4cc(C(=O)NCCCN(C)C)n(C)c4)n(C)c3)o2)cc1` yielded a GI50 in [1] of 250 µg/mL (≈ 436 µM). Also, the lowest concentration to inhibit growth in data set [2] (MIC) was 125 µg/mL (≈ 218 µM). For the same compound, the selectivity ratio in [3] came out at 2.

On to `Cn1cc(NC(=O)c2cc(NC(=O)c3cc(NC=O)cn3C)cn2C)cc1C(=O)NCCC(=N)N` [STALLIMYCIN], for which the outcome in data set [5], in data set [10], in data set [11], in [8] and in [12] was Active. Also, the GI50 in [1] worked out at 62.5 µg/mL (≈ 130 µM). This compound also gave an MIC in [2] of 31.2 µg/mL (≈ 64.9 µM). Further, in data set [3], the selectivity ratio came out at 2.
